According to ChEMBL document CHEMBL4513216, “Probing the Open Global Health Chemical Diversity Library for Multistage-Active Starting Points for Next-Generation Antimalarials” (ACS Infect Dis, 2020):

Assay: Toxicity liver stage against HepG2, at 10uM
Format: cell-based
Parameters: test concentration 10 uM, cell line HepG2-A16-CD81EGFP
Conditions: human, HepG2-A16-CD81EGFP cells; read-out: INHIBITION
In short: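 Uninfected HepG2-A16-CD81EGFP cells, 3 × 10^3 per well, 1536-well, plated on prespotted compound at 10 μM final, parasite-free screening media added to match infected plates; puromycin 10 μM positive, DMSO 0.5% negative; run in parallel with 48 h PbLuc assay at 37 °C, 5% CO2; viability by CellTiter-Glo luminescence, normalized to controls.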

SMILES | cytotoxicity at 10 µM [%]
Cc1cc(C)n(CC(C)NC2CCN(Cc3cccnc3)CC2)n1 (stereo unspecified) | 2.45
CC(C)CN1C[C@@H]2C(=O)N(C)C3(CCN(C(=O)C(C)C)CC3)[C@@H]2C1 | 6.88
CC(C)(C)c1ncc2c(n1)CN(C(=O)c1ccc(-c3nc[nH]n3)cc1)C2 | -16.8
Cc1cc2c(cc1C)OC1(C=C2)CCN(CC(=O)N2CCOCC2)CC1 | -10.4
CN1CCN(c2cnn(CCn3cccn3)c(=O)c2)CC1 | -47.4
O=C(NCCSC1CCCC1)c1ccc(F)cc1F | -3.16
CCCc1cc(NCCN2CCNC2=O)n2nccc2n1 | -6.42
O=C(CN1CCC(C(=O)c2cc(F)ccc2F)CC1)NC1CCCC1 | 4.93
Cc1cnc(N2CCc3c(CN(C)Cc4ccco4)cncc3C2)nc1 | 4.15
Cn1nnc2c1CCN(C(C(=O)N1CCCCC1)c1ccccc1)C2 (stereo unspecified) | -2.56
O=C(NCCn1ccnc1-c1cc2n(n1)CCNC2)c1ccncc1 | -2.66
NCCn1cc(C(=O)N2CCCCCC2c2cccc(F)c2)nn1 (stereo unspecified) | 8.48
COCCN1CCN(c2nc(O)cc(Cc3ccccc3F)n2)CC1 | -4.52
Cn1cccc1CNC(=O)N(CCO)C1CCCc2ccccc21 (stereo unspecified) | -7.45
O=C(Cc1ccccc1F)NCCN1CCOCC1 | -46.1
Cc1ccccc1NC(=O)Nc1c[nH]c(=O)[nH]c1=O | 3.54
CS(=O)(=O)N1CCC2(CCN(C(=O)c3cccnc3)CC2)C1 | 3.59
CCc1ncc2c(n1)CN(C(=O)Cc1cc(OC)cc(OC)c1)C2 | 2.78
COc1cccc(CCn2ccnc2-c2cn(C3CCNCC3)nn2)c1 | -7.23
COc1cc(CN2CCC3(CC(Nc4ccncn4)C3)C2)cc(OC)c1 (stereo unspecified) | -9.27
N#CCCN(Cc1cccnc1)C(=O)c1cc(Cl)c[nH]1 | -18.4
CC(O)CN1CCN(C(=O)c2cnc(OC(C)C)c(Cl)c2)CC1 (stereo unspecified) | -19.5
COc1ccc(COCC(O)CNC(=O)c2cc(C)cc(C)c2)cc1 (stereo unspecified) | 0.385

SMILES | cytotoxicity at 10 µM [%]
CC(NC(=O)N1CCCCCC1)c1ccc(S(N)(=O)=O)cc1 (stereo unspecified) | -6.06
CS(=O)(=O)N1CCc2[nH]cnc2C12CCN(C(=O)c1cccnc1)CC2 | 2.62
COc1c(Cl)cc(C(=O)NCCNc2ncccn2)cc1Cl | -9.32
O=c1c2cccnc2cnn1CC(O)c1cccc(Cl)c1 (stereo unspecified) | -10.2
O=C(c1ccc(F)cc1)N1C[C@@H]2CN(c3ncccn3)C[C@@H]2C1 | 7.98
Cc1ccc(F)cc1NC(=O)NCC(C)N1CCOCC1 (stereo unspecified) | 2.6
CN(C)c1ccc(C(=O)N2CCCC2c2cnn(C)c2)nn1 (stereo unspecified) | -10.3
Cn1cccc1CN1CCC2(CCCN(C(=O)c3cccnc3)C2)CC1 | -147
O=C(NCCCOCc1ccco1)c1cccnc1N1CCOCC1 | -8.5
CN(C)C(=O)c1cccn1-c1ccc2c(c1)OCCO2 | 12.6
CS(=O)(=O)N[C@@H]1CN(Cc2ccco2)C[C@@H]2CCCO[C@@H]21 | 6.15
Cc1nc(C)c(CC(=O)N2CCC(Oc3ccccc3)CC2)c(=O)[nH]1 | 1.98
CCOC(=O)CCNC(=O)c1cccc2ccc(C)nc12 | -5.15
COCCN1CC(O)CN(C(=O)c2ccc(SC)cc2)CC1=O (stereo unspecified) | -0.53
CN(C)CCCn1ccnc1C1CCCN(c2ncc(Cl)cc2F)C1 (stereo unspecified) | -7.43
CCN(Cc1nc(COC)no1)C[C@]1(O)CCCN2CCCC[C@@H]21 | -0.124
Cc1nc(CN2CCCC(N(C)Cc3nc(CC(C)C)no3)C2)no1 (stereo unspecified) | 5.35
C[C@@H]1CN(CCC(=O)NCc2ccccc2Cl)C[C@@]1(O)C1CC1 | 2.75
COc1cccc(NC(=O)C2CC(=O)n3cnnc3S2)c1 (stereo unspecified) | 2.27
Cc1cc(-c2nn(C)c(Cl)c2CN2Cc3ccccc3C(O)C2)no1 (stereo unspecified) | 4.1
Cc1ccc(CN2CCN(Cc3ccc4nonc4c3)CC2=O)cc1 | -1.9
OCC1N(Cc2ccco2)C2CCC1(O)CC2 (stereo unspecified) | 3.1
O=C(c1ccnnc1)N1C[C@H](OCC2CCOCC2)[C@H]2OCCC[C@H]21 | 3.86

SMILES | cytotoxicity at 10 µM [%]
c1cc(-c2cnc(NC3CC3)nc2[C@H]2CCCO2)ccn1 | 9.83
Cc1nc(N2CCN(C(=O)c3ccccc3)CC2)c2c(n1)c(C)nn2C | 15.7
CC(O)c1cn(CC2CCN(C(=O)CN3CCCC3=O)CC2)nn1 (stereo unspecified) | 2.31
N#Cc1cccc(CN2CCn3cc(Cn4cccn4)nc3C2)c1 | -0.501
CO[C@@H]1CCN(Cc2nccs2)C[C@@H]1Cc1cccc(C)c1 | -71.8
CCN(C)c1ncnc2c1CCN(Cc1nccs1)CC2 | -2.46
CC(=O)c1cc(C(=O)NC2(c3ccccc3)CCC2)n(C)c1 | -11.7
Fc1cccc(N2CCCC3(CN(Cc4ccncc4)CCO3)C2)c1 (stereo unspecified) | 8.98
NC(=O)c1ccc(-c2nc3c(c(=O)[nH]2)CCNC3)cc1 | 1.37
CC(NC(=O)NCCNc1cccc(F)c1C#N)c1nccs1 (stereo unspecified) | -1.84
COCCNC(=O)c1cc(-n2cccc2)ccc1Cl | -3.45
Cc1cc(C)c2cc(CNCCCN3CCOCC3)c(=O)[nH]c2c1 | -23.8
COc1ccc(C(C)(C)C)cc1CN1CCn2c(CO)nnc2C1 | 10.4
CCCn1nnc(NCc2ccccc2OCc2ccc(Cl)cc2)n1 | 2.76
COc1cccc(CC(=O)N2CCc3ncnc(NC(C)C)c3CC2)c1 | 6.56
CC(=O)N1CCN(C(=O)NCc2cccnc2OC(C)C)CC1 | -17.5
CS(=O)(=O)N1CCc2sc(C(=O)NCc3ccncc3)cc21 | 2.93
Cc1ccc(C(=O)N2CCC(C(F)(F)F)CC2)cc1N1CCNC1=O | 2.01
Cc1c[nH]nc1C1CCN(C(=O)C2CCC2)CC1 | 5.33
CN(Cc1nnc(C2CC2)n1C)C1CCN(CCc2ccncc2)C1 (stereo unspecified) | -4.56
CNc1cc(C2CCCN2S(=O)(=O)c2cccc(F)c2)ccn1 (stereo unspecified) | -22.7
CNC(=O)C1CCC2(CCNCC2)C1 (stereo unspecified) | 6.41
Cn1cnnc1CNC(=O)C1CCCN(Cc2cccc(F)c2)C1 (stereo unspecified) | 5.49

SMILES | cytotoxicity at 10 µM [%]
O=C(NCc1ccco1)[C@@]12CCO[C@@H]1CCN(C1CCC1)C2 | 12.3
CCS(=O)(=O)N1CCN(C(=O)c2ccc(Cn3cc(Br)cn3)cc2)CC1 | -2.61
COC(=O)[C@@H]1Cc2ncn(C)c2CN1S(=O)(=O)c1ccc(Cl)cc1 | 4.67
O=C(c1cccc(C2CCNC2)c1)N1CCC(c2ncc[nH]2)CC1 (stereo unspecified) | -5.03
CC(C)Cc1cc(NC(=O)c2ccccc2)n(C)n1 | -3.37
CCN(CC)CCNC(=O)c1cc(OC)c2ccoc2c1 | -0.971
COc1ccc(C)cc1NC(=O)Nc1cnc(N2CCN(C)CC2)nc1 | 5.06
O=C(CC1CCCCC1)NC1CCCc2nc(N3CCOCC3)ncc21 (stereo unspecified) | -5.24
COc1cccc(NC(=O)N(CCC(F)(F)F)C[C@H](O)CO)c1 | -9.48
Cc1nn(CC(C)C)c(N(C)C)c1CNCCS(C)(=O)=O | 6.59
O=C(NCC1Cn2nnc(-c3ccsc3)c2CO1)c1ccc[nH]1 (stereo unspecified) | 2.28
CS(=O)(=O)NC1CCN(C(=O)NCc2ccccn2)CC1 | -5.04
c1ccc(-c2cc(CNCCN3CCOCC3)c3nnnn3c2)cc1 | -17.6
c1ccc2c(N3CCCCC3)cnnc2c1 | -5.34
COCCN(C)C1COC2(CCN(Cc3ccccn3)CC2)C1 (stereo unspecified) | -73.4
CC(=O)c1ccc(Cl)c(Cl)c1OCC(=O)NC(N)=O | 7.49
FC(F)(F)c1n[nH]c2c1CN(Cc1cn3ccccc3n1)CC2 | 7.76
Cc1cn2c(n1)CCC(NC(=O)c1cc[nH]n1)C2 (stereo unspecified) | -8.06
Cc1cc(-c2cnc(NCc3cccnc3)nc2C(C)(C)C)on1 | 49.6
CCCn1cnc2c(cnn2-c2cccc(C)c2C)c1=O | -8.17
CCN(CC1CCOC1)C(=O)NCc1ccc(-n2cncn2)nc1 (stereo unspecified) | 0.0529
Cc1oncc1C(=O)NCc1cc(=O)n2c(n1)CN(C)CCC2 | 5.02
CCCN1CCN(c2nc(N)nc3c2nc(C)n3C)CC1 | -5.15

SMILES | cytotoxicity at 10 µM [%]
O=C(O)CC(CC(=O)NCCc1cccs1)c1cccs1 (stereo unspecified) | -11.4
CCCS(=O)(=O)CC(=O)NC(C)c1cccc(-n2cccn2)c1 (stereo unspecified) | 6
CN(C)c1ncc(-c2cc(C(=O)O)n(CC3CC3)c2)cn1 | -9.23
O=C(NCCc1csc(N2CCCC2)n1)N(C1CCCC1)C1CC1 | 10.8
CN1CCc2ccc(NCc3cccs3)cc2C1=O | -4.72
Cc1cnc(N2CCC3(C2)CN(S(=O)(=O)C2CC2)C3)nc1 | -106
O=C(Nc1cc(-n2cccc2)ccc1F)N1CCCC1 | -4.22
C[C@@H]1CN(c2cc(N3CCC(O)CC3)ncn2)C[C@@]1(O)C1CCC1 | -5.73
COC1CCN(C(=O)c2ccc3ncsc3c2)CC1 | -10.3
COCCN1CCC2(CC1)CN(C(=O)c1ccco1)CCO2 | -1.27
CCn1ncnc1C1CC(=O)NCc2nc(N3CCCC3)sc21 (stereo unspecified) | -2.4
O=C(CN1CCC(c2ccccc2)C1)NC(=O)NCC(F)(F)F (stereo unspecified) | -12.1
Cc1ccc(CN(C)C(=O)NCC(C)(C)S(C)(=O)=O)s1 | 15.6
O=C(Cc1ccc2c(c1)CCO2)N1CCN(c2ccccn2)CC1 | -13.6
CCNc1ncc(C(=O)Nc2nnc(N3CCCCC3)[nH]2)s1 | -12.4
CCCNC(=O)C1(Cc2cc(-c3ccccc3)no2)CCN(C(C)=O)C1 (stereo unspecified) | 6.6
O=S1(=O)CCC(n2cc(C3=CCN(CCc4ccccc4)CC3)cn2)C1 (stereo unspecified) | -2.64
CC(C)CC(=O)N1CCC2(CC1)NC(=O)[C@H]1CN(C(=O)N(C)C)C[C@H]12 | -1.74
CCc1noc(C(C)N2CCN(Cc3noc(C)n3)CC2)n1 (stereo unspecified) | -4.48
